Measured values from publication PMC3398245 (Analytical Biochemistry, 2012).

How the values were obtained:
GST-RIP1 kinase domain [1] = target: T1, GST-RIP1 kinase domain (Homo sapiens, UniProt Q13546); test: FP competition assay with fluorescein-Nec-3; type: binding; conditions: competition with 50 nM 26, 3.4 µM GST-RIP1, 3% DMSO
T1 sequence (Q13546 8-327): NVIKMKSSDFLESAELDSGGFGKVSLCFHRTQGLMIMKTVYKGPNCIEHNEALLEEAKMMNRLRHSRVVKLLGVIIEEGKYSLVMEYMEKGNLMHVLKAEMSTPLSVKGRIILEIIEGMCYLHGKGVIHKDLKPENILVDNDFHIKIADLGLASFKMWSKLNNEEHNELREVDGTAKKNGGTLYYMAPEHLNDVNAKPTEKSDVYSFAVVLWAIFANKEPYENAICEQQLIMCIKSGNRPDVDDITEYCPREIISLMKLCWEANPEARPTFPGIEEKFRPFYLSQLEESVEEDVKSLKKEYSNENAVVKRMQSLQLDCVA
Summary of the method: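 Human RIP1 kinase domain (aa 8–327) as a GST fusion, expressed in baculovirus-infected Sf9 cells and purified by glutathione affinity and gel filtration. Tracer (50 nM) preincubated 5 min with 3.4 µM protein. Test compound titrated 0–100 µM at 3% final DMSO, then 10 min incubation. FP read at ex 485/em 535 nm in mP. IC50 from nonlinear variable-slope fit.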

GST-RIP1 kinase domain [2] = target: T1, GST-RIP1 kinase domain; test: FP competition assay with fluorescein-Nec-1; type: binding; conditions: competition with 50 nM 20, 2.6 µM GST-RIP1, 3% DMSO

IC50 (GST-RIP1 kinase domain [1]) [µM] | IC50 (GST-RIP1 kinase domain [2]) [µM] | SMILES
7 ± 0.7 | 9.9 ± 0.6 | CN1C(=O)C(Cc2c[nH]c3ccccc23)NC1=S (stereo not shown) [Compound 1]
3.9 ± 0.7 | 10.7 ± 1.8 | COc1ccc2c(c1)C1=NN(C(C)=O)C(c3ccc(F)cc3)C1CC2 (stereo not shown) [Compound 7]
